Measured values from ChEMBL document CHEMBL1128535, “Synthesis using a Fmoc-based strategy and biological activities of some reduced peptide bond pseudopeptide analogues of dynorphin A1” (J Med Chem, 1995).
*1 amine or outer side, *2 acyl side, *3 side chain or, on linkers, in order; H or OH if unused. Where a SMILES comes first, the peptide text is derived from it. Side-chain parts run from the residue outwards. [ ]: non-standard residue; d: D form. The star is where a group is joined. X2 = CC[C@H](C)[C@H](NC[C@H](CCCCN)N*)C(=O)N[C@@H](CCCN=C(N)N)C(=O)N1CCC[C@H]1C(=O)N[C@@H](CCCCN)C(N)=O; N(2-aminoethyl)Phe = O=C([C@H](Cc1ccccc1)N(CCN[*:3])[*:1])[*:2]; X4 = CC(C)C[C@@H](CN([C@@H](CCCN=C(N)N)C(=O)[*:2])[*:1])N[*:3]; X5 = NCCCC[C@@H](CN([C@@H](CCCN=C(N)N)C(=O)[*:2])[*:1])N[*:3]; X1 = CC(C)C[C@@H](C(=O)[*:2])N(C[C@H](Cc1ccccc1)N[*:3])[*:1]

Columns and labels:
[1] = target: Kappa-type opioid receptor (Cavia porcellus) (UniProt P41144); assay: Ratio of IC50 for central and peripheral kappa opioid receptor binding in guinea pig
Cavia porcellus [2] = organism: Cavia porcellus; assay: Binding affinity against smooth muscle tissue of Guinea pig ileum; type: functional
In short: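 Longitudinal muscle–myenteric plexus strips from male Hartley guinea pigs (250–500 g) in oxygenated Krebs buffer at 37 °C under 1 g tension. Transmural stimulation at 0.1 Hz, 0.4 ms, supramaximal voltage, with no peptidase inhibitors. Cumulative agonist doses every 3 min; % inhibition of contraction height measured. IC50 from a Hill-equation fit of mean data from 2–4 tissues.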

Mu-type opioid receptor = Mu-type opioid receptor (Cavia porcellus, UniProt P97266); assay: Binding affinity against Opioid receptor mu 1 from Guinea pig brain homogenate using [3H]DAMGO; type: tissue-based
Cavia porcellus [3] = organism: Cavia porcellus; assay: Selectivity as ratio of IC50 for mu and kappa opioid receptors
[4] = target: Kappa-type opioid receptor (Cavia porcellus, UniProt P41144); assay: Binding affinity against Opioid receptor kappa 1 of Guinea pig brain homogenate using [3H]U-69593; type: tissue-based
[5] = Selectivity as ratio of IC50 for delta and mu opioid receptors; conditions: Cavia porcellus

Kappa-type opioid receptor, sequence (P41144 whole entry): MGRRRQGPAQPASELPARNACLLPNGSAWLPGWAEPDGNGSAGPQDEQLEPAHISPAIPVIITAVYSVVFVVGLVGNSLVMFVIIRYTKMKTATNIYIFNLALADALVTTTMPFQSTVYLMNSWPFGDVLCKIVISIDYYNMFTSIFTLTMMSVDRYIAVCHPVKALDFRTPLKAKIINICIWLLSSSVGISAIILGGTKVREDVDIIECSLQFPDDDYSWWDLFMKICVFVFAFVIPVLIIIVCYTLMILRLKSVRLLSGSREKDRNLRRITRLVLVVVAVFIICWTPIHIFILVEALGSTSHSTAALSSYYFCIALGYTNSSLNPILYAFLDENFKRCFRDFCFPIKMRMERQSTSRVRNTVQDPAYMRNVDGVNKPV
Kappa-type opioid receptor (Cavia porcellus), sequence (P41144 whole entry): as above
Mu-type opioid receptor, sequence (P97266 whole entry): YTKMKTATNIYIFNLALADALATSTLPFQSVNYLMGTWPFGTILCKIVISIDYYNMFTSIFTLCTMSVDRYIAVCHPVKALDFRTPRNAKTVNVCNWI

Row | SMILES | Ratio [1] | IC50 (Cavia porcellus [2]) | IC50 (Mu-type opioid receptor) | Selectivity (Cavia porcellus [3]) | IC50 [4] | Selectivity [5]
1 | CC[C@H](C)[C@H](NC(=O)[C@H](CCCN=C(N)N)NC(=O)[C@H](CCCN=C(N)N)NC(=O)[C@H](CC(C)C)NC(=O)[C@H](Cc1ccccc1)NC(=O)CNC(=O)CNC[C@@H](N)Cc1ccc(O)cc1)C(=O)N[C@@H](CCCN=C(N)N)C(=O)N1CCC[C@H]1C(=O)N[C@@H](CCCCN)C(N)=O | 38.5 | 308 nM | 96 nM | 12 | 8 nM | 25
2 | CC[C@H](C)[C@H](NC(=O)[C@H](CCCN=C(N)N)NC(=O)[C@H](CCCN=C(N)N)NC[C@H](CCCCN)NC(=O)[C@H](Cc1ccccc1)NC(=O)CNC(=O)CNC(=O)[C@@H](N)Cc1ccc(O)cc1)C(=O)N[C@@H](CCCN=C(N)N)C(=O)N1CCC[C@H]1C(=O)N[C@@H](CCCCN)C(N)=O (H-[X5]([Phe-Gly-Gly-Tyr])RIRPK-NH2) | 78.4 | – | – | – | – | 59
3 | CC[C@H](C)[C@H](NC(=O)[C@H](CCCN=C(N)N)NC(=O)[C@H](CCCN=C(N)N)NC(=O)[C@H](CC(C)C)NC(=O)[C@H](Cc1ccccc1)NC(=O)CNC(=O)CNC(=O)[C@@H](N)Cc1ccc(O)cc1)C(=O)N[C@@H](CCCCN)CN1CCC[C@H]1C(=O)N[C@@H](CCCCN)C(N)=O | – | 2.1 nM | 5.2 nM | – | 0.24 nM | –
4 | CC[C@H](C)[C@@H](CN[C@@H](CCCN=C(N)N)C(=O)N1CCC[C@H]1C(=O)N[C@@H](CCCCN)C(N)=O)NC(=O)[C@H](CCCN=C(N)N)NC(=O)[C@H](CCCN=C(N)N)NC(=O)[C@H](CC(C)C)NC(=O)[C@H](Cc1ccccc1)NC(=O)CNC(=O)CNC(=O)[C@@H](N)Cc1ccc(O)cc1 | – | 3.7 nM | 4 nM | – | 0.36 nM | –
5 | CC[C@H](C)[C@H](NC(=O)[C@H](CCCN=C(N)N)NC(=O)[C@H](CCCN=C(N)N)NC[C@H](CC(C)C)NC(=O)[C@H](Cc1ccccc1)NC(=O)CNC(=O)CNC(=O)[C@@H](N)Cc1ccc(O)cc1)C(=O)N[C@@H](CCCN=C(N)N)C(=O)N1CCC[C@H]1C(=O)N[C@@H](CCCCN)C(N)=O (H-[X4]([Phe-Gly-Gly-Tyr])RIRPK-NH2) | 30.4 | 21 nM | 0.64 nM | 1 | 0.61 nM | 52
6 | CC[C@H](C)[C@H](NC(=O)[C@H](CCCN=C(N)N)NC[C@H](CCCCN)NC(=O)[C@H](CC(C)C)NC(=O)[C@H](Cc1ccccc1)NC(=O)CNC(=O)CNC(=O)[C@@H](N)Cc1ccc(O)cc1)C(=O)N[C@@H](CCCN=C(N)N)C(=O)N1CCC[C@H]1C(=O)N[C@@H](CCCCN)C(N)=O | – | 70.6 nM | 9 nM | – | 0.9 nM | –
7 | CC[C@H](C)[C@H](NC[C@H](CCCCN)NC(=O)[C@H](CCCN=C(N)N)NC(=O)[C@H](CC(C)C)NC(=O)[C@H](Cc1ccccc1)NC(=O)CNC(=O)CNC(=O)[C@@H](N)Cc1ccc(O)cc1)C(=O)N[C@@H](CCCN=C(N)N)C(=O)N1CCC[C@H]1C(=O)N[C@@H](CCCCN)C(N)=O (H-YGGFLR-X2) | – | 2.8 nM | 9.2 nM | – | 0.16 nM | –
8 | CC[C@H](C)[C@H](NC(=O)[C@H](CCCN=C(N)N)NC(=O)[C@H](CCCN=C(N)N)NC(=O)[C@H](CC(C)C)NC[C@H](Cc1ccccc1)NC(=O)CNC(=O)CNC(=O)[C@@H](N)Cc1ccc(O)cc1)C(=O)N[C@@H](CCCN=C(N)N)C(=O)N1CCC[C@H]1C(=O)N[C@@H](CCCCN)C(N)=O (H-[X1]([Gly-Gly-Tyr])RRIRPK-NH2) | – | 16.6 nM | 12 nM | – | 0.55 nM | –
9 | CC[C@H](C)[C@H](NC(=O)[C@H](CCCN=C(N)N)NC(=O)[C@H](CCCN=C(N)N)NC(=O)[C@H](CC(C)C)NC(=O)[C@H](Cc1ccccc1)NCCNC(=O)CNC(=O)[C@@H](N)Cc1ccc(O)cc1)C(=O)N[C@@H](CCCN=C(N)N)C(=O)N1CCC[C@H]1C(=O)N[C@@H](CCCCN)C(N)=O (H-[N(2-aminoethyl)Phe]([Gly-Tyr])LRRIRPK-NH2) | – | 20.5 nM | 1040 nM | – | 17 nM | –
